Experimental data from different studies.
Lines come from different studies, so protocols differ.

Compound	technique	medium	time	pH	temperature	notes	solubility
O=C(O)Cc1ccccc1Nc1c(Cl)cccc1Cl		FaSSIF					324 µM
NCc1ccc(-c2nn(Cc3ccccn3)c3cccnc23)o1		aqueous buffer	6 h	pH 7.4			> 30 µg/mL
C[C@H]1CN(c2cccc(-c3ccc4ncnc(Nc5ncco5)c4c3)c2)CCO1		aqueous buffer		pH 7.4	25 °C		6 µM
CC(C)N(c1ccc(C#N)cc1)c1ccc(NC(=O)CN(C)c2ccccc2N2CCCC2=O)cn1		PBS		pH 7.4			40 µM
O=C(Nc1ccc(OC(F)(F)F)cc1)N[C@H]1CC[C@H](Oc2ccc(C(=O)O)cc2)CC1		simulated gastric fluid	10 min	pH 1	37 °C	acidic	0.0002 µg/mL
c1cc(-c2ccc3ncnc(Nc4ncco4)c3c2)nc(N2CCOCC2)n1		aqueous buffer		pH 7.4	25 °C		3 µM
NCc1ccc(-c2nn(Cc3ccncc3)c3ccccc23)o1		aqueous buffer	6 h	pH 7.4			> 30 µg/mL
CC(C)(C(=O)O)[C@@H](NC(=O)Cc1cccc(I)c1)c1ccc2oc(=O)[nH]c2c1		aqueous buffer		pH 6.8			> 700 µM
Cc1ccc(Nc2ncnc3ccc(-c4cccc(N5CCOCC5)c4)cc23)cc1		aqueous buffer		pH 7.4	25 °C		0.9 µM
O=C(O)c1cc(-c2ccc(-n3ccnn3)cc2)c2ccc(-c3ccc(C(F)(F)F)cc3)cc2c1		aqueous buffer		pH 7.4			9.1 µg/mL
Cc1ccc(N(c2ccc(NC(=O)CN(C)c3ccccc3N3CCCC3=O)cn2)C(C)C)cc1		PBS		pH 7.4			24 µM
CNS(=O)(=O)c1ccc(Nc2ncc(C(F)(F)F)c([C@H]3CC[C@@](C)(O)CC3)n2)c(C)c1		PBS	2 h	pH 7.4			11 µM
CC[C@H]1OC(=O)[C@H](C)[C@@H](O[C@H]2C[C@@](C)(OC)[C@@H](O)[C@H](C)O2)[C@H](C)[C@@H](O[C@@H]2O[C@H](C)C[C@H](N(C)C)[C@H]2O)[C@](C)(O)C[C@@H](C)C(=O)[C@H](C)[C@@H](O)[C@]1(C)O		aqueous buffer	18 h	pH 7.4			664 µM
CCOC(=O)C1=C(CN2CCC[C@@H]2C(=O)Nc2ccc(B(O)O)cc2)NC(c2nccs2)=N[C@H]1c1ccc(F)cc1Br	HPLC	aqueous buffer		pH 2			257 µg/mL
Cc1ccc(N(C)c2ccc(NC(=O)CN(C)c3ccccc3N3CCCC3=O)cc2)cc1		PBS		pH 7.4			7.2 µM
CN(C)CCOc1ccc2c(=O)c3c([nH]c2c1)CCCC3	absorbance	aqueous buffer	90 min	pH 7.4			> 500 µM
Cc1ccc(Nc2cnnc3ccc(-c4ccc(N5CCCN(C)CC5)cc4)cc23)cn1		aqueous buffer		pH 7.4	25 °C		82 µM
CCOc1ccc(Nc2c3c(nc4ccccc24)CCC3)cc1		simulated gastric fluid	30 min	pH 2		acidic	> 100 µg/mL
OCc1ccc(-c2nn(Cc3ccccc3)c3ncccc23)o1		aqueous buffer	6 h	pH 7.4			> 45 µg/mL
CN(CC(=O)Nc1ccc(N(C)c2ccc(Cl)c(F)c2)cc1)c1ccccc1N1CCCC1=O		PBS		pH 7.4			< 2.5 µM
CN1CCN(c2cccc(-c3ccc4ncnc(Nc5ncco5)c4c3)c2)CC1		aqueous buffer		pH 7.4	25 °C		520 µM
CC(C)(C)OC(=O)N1CCC(Oc2ccc3c(=O)c4c(F)cc(Cl)cc4[nH]c3c2)C1 (stereo not drawn)	absorbance	aqueous buffer	90 min	pH 7.4			< 3.12 µM
Cc1ncc(-c2cc3cc(-c4c(C)ccc(O)c4C)cnc3[nH]2)cn1		aqueous buffer	24 h	pH 7.4			< 1.56 µM

Compound	technique	medium	time	pH	temperature	notes	solubility
Clc1cccc(Nc2ncnc3ccc(-c4cccc(N5CCOCC5)c4)cc23)c1		aqueous buffer		pH 7.4	25 °C		12 µM
COc1ccc(Nc2cnnc3cc(-c4cnc(N5CCCN(C)CC5)nc4)ccc23)cc1Cl		aqueous buffer		pH 7.4	25 °C		1000 µM
C[C@@H]1CN(c2cccc(-c3ccc4ncnc(Nc5ncco5)c4c3)c2)C[C@H](C)O1		aqueous buffer		pH 7.4	25 °C		11 µM
CNS(=O)(=O)c1ccc(Nc2ncc3cc(Cl)c(=O)n(C4CCCC4)c3n2)c(C)c1		FaSSIF	2 h				15 µM
COc1ccc(Cn2cc(CO[C@@H]3O[C@H]4[C@H](OC[C@H]4O)[C@H]3O)nn2)cc1		PBS		pH 7.4			198 µM
OCc1ccc(-c2nn(Cc3ccccn3)c3ccccc23)o1		aqueous buffer	6 h	pH 7.4			> 45 µg/mL
Cc1cc(-c2ccnc3[nH]cc(F)c23)cc(F)c1[C@@]1(O)[C@H](C)CN(C(=O)CN)C[C@@H]1C		aqueous buffer					11.9 µg/mL
Cn1cc(-c2ccc3ccn(CC(=O)Nc4ccccc4Cl)c3c2)c(C(F)(F)F)n1		PBS		pH 7.4			< 2.7 µM
c1cc(-c2ccc3ncnc(Nc4ncco4)c3c2)cc(N2CC3CCC(C2)O3)c1		aqueous buffer		pH 7.4	25 °C		0.4 µM
CCCN(CCC)CCCOc1ccc2c(=O)c3c([nH]c2c1)CCCC3	absorbance	aqueous buffer	90 min	pH 7.4			> 500 µM
Cc1c(Cl)cccc1-c1ccc2c(c1)N(Cc1noc(C3CCC3)n1)C(=O)CO2		PBS	8 h	pH 7.4			100 µM
CC(C)N(c1ccc(Cl)c(F)c1)c1ccc(NC(=O)CN(C)c2ccccc2N2CCCC2=O)cn1		PBS		pH 7.4			9.6 µM
CCN(CC)CCCOc1ccc2c(=O)c3c([nH]c2c1)CCCC3	absorbance	aqueous buffer	90 min	pH 7.4			> 500 µM
CCOC(=O)C1=C(CN2CCOCC2)NC(c2nccs2)=NC1c1ccc(F)cc1Br (stereo not drawn)	HPLC	aqueous buffer		pH 7.4			< 1 µg/mL
CNS(=O)(=O)c1ccc(Nc2ncc(C(F)(F)F)c(N3CCC[C@](C)(O)C3)n2)c(C)c1		PBS	2 h	pH 7.4			37 µM
COc1cccc(Cn2nc(-c3ccc(CO)o3)c3ccccc32)c1		aqueous buffer	6 h	pH 7.4			1 µg/mL
Oc1ccc(/C=C/c2cc(O)cc(O)c2)cc1	HPLC	aqueous buffer	24 h	pH 6.8			79.5 µg/mL
Cc1ccccc1CN1C(=O)C2=C(CCN(Cc3ccccc3)C2)N2CCN=C12	shake flask	aqueous buffer		pH 1			62200 µg/mL
O=c1c2ccc(Oc3ccc(OC(F)(F)F)cc3)cc2[nH]c2ccc(Cl)c(F)c12	absorbance	aqueous buffer	90 min	pH 7.4			< 3.12 µM
COc1cc(NC(=O)Cn2ccc3cc(F)c(-c4cnn(C)c4)cc32)cc(OC)c1OC		PBS		pH 7.4			< 2.7 µM
OCc1ccc(-c2nn(Cc3ccccc3)c3ccncc23)o1		aqueous buffer	6 h	pH 7.4			> 45 µg/mL
c1cc(-c2ccc3ncnc(Nc4ncco4)c3c2)cc(N2CC3(COC3)C2)c1		aqueous buffer		pH 7.4	25 °C		3 µM
